Platelet DG rel: platelet dense granule release activity. human platelet-rich plasma, SFLLRN dense granule ATP release, luminescence. inhibition, %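 (compounds screened at 7.5 µM in platelet-rich plasma)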. 300,000 compounds, 0.22% hits;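 active = mean replicate score, as percent of positive control, at or above 50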
STAT1 blocker: reduces IFN-gamma driven STAT1 reporter signal; NIH 3T3 STAT1-luciferase reporter, luminescence; inhibition, % at 5.5 µM; 200,000 compounds, 0.35% hits;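 active = inhibition above a set limit, the mean inhibition across all tested compounds plus 3 SD, cut at about 34% in these data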;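 note: 0% = IFN-gamma with DMSO and 100% = IFN-gamma with 300 µM nifuroxazide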
STAT3 blocker: STAT3 signaling inhibition; 190,000 compounds, 0.89% hits; inhibition, % at 5.5 µM; AID 862; U3A cells, IL-6 STAT3-luciferase reporter, luminescence; host cell line lacks STAT1;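 active = inhibition above the mean inhibition across all screened compounds plus 3 SD, cut at about 44% in these data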;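 note: 0% = DMSO only wells and 100% = 100 µM nifuroxazide control wells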
STAT3 act-1: increases IL-6 driven STAT3 reporter signal; activation (% of control), % at 5.6 µM; U3A cells, IL-6 STAT3-luciferase reporter, luminescence; 100% = signal with IL-6 EC80 alone; AID 871; 190,000 compounds, 0.91% hits;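 active = activation above the screen-wide mean of compound activation plus 3 SD, cut at about 130% in these data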;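 note: 0% = background luminescence of wells with medium and substrate only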
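System – human U3A cells carrying STAT3-luciferase construct · Probe or stimulus – Interleukin-6, 33 ng/mL · Schedule – compound 1 h, then IL-6 6 h at 37 °C · Signal – luminescence from STAT3-driven luciferase reporter · Evaluation – percent of IL-6-only median luminescence · Benchmarks – IL-6-only high control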
PERK inh: blocks human PERK kinase. CHO PERK-DD fusion, SEAP luminescence translation reporter. inhibition, % at 5.6 µM. AID 1416. Q9NZJ5. 220,000 compounds, 0.17% hits;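 active = inhibition above the mean inhibition of all tested compounds plus 3 SD, set separately per screening campaign, cut at about 2.9% in these data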;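 note: PERK kinase domain activated by AP20187 dimerizer at 100 nM; 0% = DMSO with dimerizer and 100% = rapamycin at 8.4 µM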
Target sequence (Q9NZJ5 whole entry, looked up, the tested form may be a part): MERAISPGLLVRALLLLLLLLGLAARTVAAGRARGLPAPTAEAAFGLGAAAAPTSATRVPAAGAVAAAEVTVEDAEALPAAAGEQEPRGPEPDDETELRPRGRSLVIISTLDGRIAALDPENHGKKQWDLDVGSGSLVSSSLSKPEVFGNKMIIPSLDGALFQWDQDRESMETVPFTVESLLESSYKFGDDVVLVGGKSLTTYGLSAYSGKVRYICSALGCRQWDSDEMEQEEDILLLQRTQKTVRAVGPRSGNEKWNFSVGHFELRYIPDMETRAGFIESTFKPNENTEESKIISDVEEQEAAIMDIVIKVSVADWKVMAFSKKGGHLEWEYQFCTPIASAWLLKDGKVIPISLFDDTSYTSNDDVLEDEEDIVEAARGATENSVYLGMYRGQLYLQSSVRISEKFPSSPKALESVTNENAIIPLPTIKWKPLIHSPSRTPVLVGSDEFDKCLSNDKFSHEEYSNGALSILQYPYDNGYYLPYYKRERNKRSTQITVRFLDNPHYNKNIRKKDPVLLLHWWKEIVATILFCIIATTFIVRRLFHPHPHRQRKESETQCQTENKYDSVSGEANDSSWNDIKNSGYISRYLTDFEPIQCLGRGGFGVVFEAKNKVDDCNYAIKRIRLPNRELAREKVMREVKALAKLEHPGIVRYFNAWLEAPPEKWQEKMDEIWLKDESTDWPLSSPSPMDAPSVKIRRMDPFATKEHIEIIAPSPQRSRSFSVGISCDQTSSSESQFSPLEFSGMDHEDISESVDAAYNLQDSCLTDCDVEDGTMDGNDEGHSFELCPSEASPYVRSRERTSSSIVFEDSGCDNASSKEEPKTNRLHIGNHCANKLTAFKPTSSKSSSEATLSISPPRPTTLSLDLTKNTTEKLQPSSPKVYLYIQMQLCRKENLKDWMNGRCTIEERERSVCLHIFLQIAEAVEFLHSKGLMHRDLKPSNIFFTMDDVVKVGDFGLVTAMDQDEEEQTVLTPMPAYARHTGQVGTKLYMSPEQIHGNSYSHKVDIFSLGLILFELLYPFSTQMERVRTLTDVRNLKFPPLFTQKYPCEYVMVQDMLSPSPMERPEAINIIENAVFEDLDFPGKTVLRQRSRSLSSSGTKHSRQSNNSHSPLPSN
STAT3 act-2: STAT3 activation, confirmation assay | potentiation (% of control), % at 5.7 µM | 1,200 compounds, 64% hits | shares compounds with STAT3 act-1 | U3A STAT3-luciferase reporter, IL-6 potentiation, luminescence; U3A cells lack STAT1; 100 means same as IL-6 alone;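 active = percent activation of the STAT3 luciferase reporter above a set limit taken from the earlier primary screen, cut at about 130% in these data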;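 note: 0% = background signal of medium plus substrate and 100% = median of IL-6 with DMSO wells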
NFkB act 2: counter-screen for STAT3 activators: NF-kappaB activation. 1,200 compounds, 11% hits. activation (% of control), % at 5.7 µM. human cells, NF-kappaB reporter activation. shares compounds with STAT3 act-1; in the data active = activation above about 120%;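 note: reporter induced by TNF-alpha stimulation; 100% = median of stimulated DMSO wells and 0% = no signal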
STAT1 act STAT3c: counter-screen for STAT3 activators: STAT1 activation. shares compounds with STAT3 act-1. NIH 3T3 STAT1-luciferase reporter, IFN-gamma, luminescence. activation (% of control), % at 5.7 µM. 1,200 compounds, 13% hits. AID 1318;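 active = activation above the solvent-only control well mean plus 3 SD, set per screening run, cut at about 120% in these data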;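 note: 100% = IFN-gamma with DMSO median signal so 100% means no change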
Starred values were filed as active, the others as inactive; nt = not tested or not shown. Compounds with a hit are over-represented: about 1.4% of the library has one in this group of screens.

SMILES | Platelet DG rel | STAT1 blocker | STAT3 blocker | STAT3 act-1 | PERK inh | STAT3 act-2 | NFkB act 2 | STAT1 act STAT3c
COC(=O)c1ccc2nc(NC(=O)CSCC(=O)OCC(=O)c3ccccc3)sc2c1 | 0 | -10 | -10 | 106 | 0 | nt | nt | nt
CCOc1ccc(CN2CCN(Cc3cc4ccccc4[nH]3)CC2CCO)cc1 (stereo not drawn) | 7 | 14 | -42 | 143* | 0 | 191* | 113 | 109
CC1CCCC(C)N1C(=O)Cn1cc(/C=C2/C(=O)Nc3ccccc32)c2ccccc21 (stereo not drawn) | 0 | -4 | -70 | 158* | -1 | 151* | 99 | 103
O=C(O)c1ccccc1SCc1cn2cc(Cl)ccc2n1 | 0 | -3 | 8 | 102 | 2 | nt | nt | nt
CCn1c(N2CCN(CC(=O)c3c[nH]c4ccccc34)CC2)nc2c1c(=O)[nH]c(=O)n2C | -8 | 8 | -47 | 142* | 1 | 137* | 110 | 98
COC(=O)CNC(=O)Cn1c(=O)n(Cc2ccc(F)cc2)c(=O)c2sccc21 | 3 | nt | nt | nt | nt | nt | nt | nt
CCCCc1cc(=O)oc2cc(OCC(=O)NCC3CCC(C(=O)O)CC3)ccc12 (stereo not drawn) | -2 | nt | nt | nt | nt | nt | nt | nt
COc1ccccc1C(=O)NNC(=O)C(=O)NC(C)(C)C | 1 | -2 | -48 | 143* | 1 | 144* | 96 | 97
Cc1cc(C)nc(N/N=C/c2c[nH]c3ccccc23)n1 | 5 | 8 | -11 | 115 | 2 | nt | nt | nt
O=C(CSc1ccccc1)Nc1cc(S(=O)(=O)N2CCOCC2)ccc1N1CCOCC1 | -1 | 3 | -2 | 104 | 0 | nt | nt | nt
Cc1ccc2c(c1)CCCN2C(=O)c1cccs1 | -6 | 6 | -51 | 146* | 2 | 132 | 103 | 107
CC1CCC(NC(=O)Cn2cc3c(n2)CCCC3)CC1 (stereo not drawn) | 3 | -15 | -8 | 110 | 2 | nt | nt | nt
CCCOc1ccc(C(=O)NCC(c2ccco2)N(C)C)cc1 (stereo not drawn) | -23 | -2 | -5 | 106 | 0 | nt | nt | nt
Cc1ccc2nc(SCc3nnc(-c4ccccc4Br)o3)[nH]c2c1 | 25 | -1 | -45 | 140* | 0 | 124 | 100 | 99
C=C(C)[C@@H]1CC=C(CN2CCC(N3CCC(C(=O)N4CCCC4)CC3)CC2)CC1 | 11 | 21 | -2 | 113 | 0 | nt | nt | nt
COc1cc2c(cc1NC(=O)C(C)Sc1cccc[n+]1[O-])oc1ccccc12 (stereo not drawn) | -7 | -18 | -43 | 136* | -1 | 139* | 112 | 115
CC(=O)NC(CCS(C)(=O)=O)C(=O)N1CCc2ccccc21 (stereo not drawn) | -4 | -6 | -41 | 137* | 1 | 116 | 102 | 100
c1ccc(-c2ccccc2-c2nc(-c3cccnc3)no2)cc1 | nt | 0 | 5 | 97 | 0 | nt | nt | nt
COc1nc(-c2ccccc2)cc(C(F)(F)F)n1 | -1 | 3 | 16 | 90 | 0 | nt | nt | nt
Cc1nc(NC(=O)CSc2nnc(-c3ccncc3)n2C)sc1C | -11 | nt | nt | nt | nt | nt | nt | nt
COc1ccccc1-c1n[nH]c(=S)n1-c1ccccc1 | -7 | 2 | -38 | 137* | 1 | 104 | 104 | 105
CC(=O)n1cc(Nc2ccccc2C(=O)O)c2ccccc21 | -2 | 14 | -60 | 156* | 1 | 162* | 108 | 111
COc1cc([C@@H]2c3cc4c(cc3[C@H](O)[C@H]3COC(=O)[C@H]23)OCO4)cc(OC)c1OC | 0 | -14 | -57 | 152* | 0 | 118 | 164* | 108
Cc1nn(-c2ccccc2)c2c1C(c1cccs1)C(C#N)=C(N)O2 (stereo not drawn) | 4 | 15 | -49 | 148* | 0 | 129 | 102 | 95
Cc1oc(/N=C/c2ccc(Cl)cc2)c(C#N)c1C | -6 | -9 | -50 | 146* | 1 | 136* | 104 | 113
SMILES | Platelet DG rel | STAT1 blocker | STAT3 blocker | STAT3 act-1 | PERK inh | STAT3 act-2 | NFkB act 2 | STAT1 act STAT3c
Cc1ccc(CSc2nc3ccccc3cc2C=O)cc1 | -3 | -1 | -104 | 193* | 2 | 153* | 109 | 102
COc1ccc(Cc2nc3ccc(C(=O)NCCc4ccncc4)cc3o2)cc1OC | 3 | nt | nt | nt | nt | nt | nt | nt
Cn1nc(-c2ccc(Cl)cc2)c2cc(C(=O)NCCN3CCOCC3)sc21 | 19 | 12 | -43 | 145* | 0 | 152* | 105 | 99
O=c1cc(-c2ccccc2)[nH]c2ccc(F)cc12 | 9 | -8 | -23 | 117 | 1 | nt | nt | nt
CN(C)CCNC(=O)/C=N/O | -6 | 9 | 12 | 87 | 1 | nt | nt | nt
Oc1ccc(Br)cc1-c1cc(-c2ccccc2)n[nH]1 | 9 | -4 | -46 | 141* | 1 | 125 | 104 | 101
Cc1ccc(S(=O)(=O)c2c(C)nn(C(C)(C)C)c2OC(=O)c2cccs2)cc1 | 27 | -24 | -43 | 137* | 0 | 126 | 98 | 105
O=C(NC(=S)Nc1nc2c(ccc3ccccc32)s1)c1cccs1 | 15 | 0 | -47 | 140* | 0 | 142* | 100 | 80
COc1ccc(CCNCC(O)COc2c(C)cccc2C)cc1OC (stereo not drawn) | 0 | nt | nt | nt | nt | nt | nt | nt
CC(=O)c1cc(C(=O)N2CCc3c([nH]c4ccccc34)C2C2CCCCC2)[nH]n1 (stereo not drawn) | -13 | 0 | -56 | 157* | -1 | 155* | 104 | 96
COc1ccc(S(=O)(=O)Nc2c(C(=O)O)[nH]c3ccccc23)cc1OC | -5 | -1 | -42 | 141* | 0 | 165* | 110 | 100
O=C(NCCC(=O)N1CCN(c2ncccn2)CC1)c1ccccc1Cl | -1 | -5 | -14 | 110 | 0 | nt | nt | nt
CS(=O)(=O)c1ccc2nc(NC(=O)c3ccc(S(=O)(=O)NCC4CCCO4)cc3)sc2c1 (stereo not drawn) | -1 | 3 | 14 | 90 | 0 | nt | nt | nt
COCc1cc(C)nc2sc(C(=O)Nc3cccc(OC)c3)c(N)c12 | 2 | nt | nt | nt | nt | nt | nt | nt
Cc1nc2c(oc3ccccc32)c(=O)o1 | 7 | -2 | -88 | 174* | 0 | 159* | 116 | 107
Cn1nc(-c2ccc(Cl)cc2)c2cc(C(=O)N3CCN(C(=O)c4ccco4)CC3)sc21 | 6 | 12 | -56 | 150* | 0 | 129 | 99 | 89
Cc1ccc(C(=O)c2oc3ccccc3c2N)cc1 | 0 | -27 | -50 | 143* | 1 | 119 | 118 | 113
O=C(NCc1ccc(Cl)cc1)c1ccc(CSc2nc3ccncc3[nH]2)cc1 | 6 | nt | nt | nt | -1 | nt | nt | nt
Cc1ccc(/C=C/c2nc3ccccc3c(=O)[nH]2)cc1 | 45 | nt | nt | nt | 0 | nt | nt | nt
Cc1ccc(CCNC(=O)C2CCN(S(=O)(=O)N3CCOCC3)CC2)cc1 | 17 | nt | nt | nt | nt | nt | nt | nt
COc1cc(NC(=O)C2CCCC2)c(OC)cc1Cl | 0 | 3 | 24 | 84 | 0 | nt | nt | nt

Compound activity deposited in PubChem by several laboratories.
